Data published in ChEMBL document CHEMBL5325438 (Eur J Med Chem, 2023).
Calls of active or inactive are those of the source. Square brackets hold non-standard residues; d marks the D form. Peptide text beside a SMILES is read from it. * marks the point of attachment. Cav = NC(N)=NOCC[C@H](N)C(=O)O; Tle = CC(C)(C)[C@H](N)C(=O)O; X1 = C[C@@H](CCCCN)C(=O)*

Key:
[1] = system: HepG2; assay: Cytotoxicity against human HepG2 cells assessed as reduction in cell viability at 100 uM incubated for 24 hrs by MTT assay relative to control; type: toxicity, cell-based; conditions: hepg2, 24 h
Summary of the method: (§1)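 HepG2, MDA-MB-231 and HT-29 cells grown in DMEM/10% FBS with penicillin/streptomycin at 37 °C, 5% CO2. Exponential-phase cells seeded at 5000/well, left overnight, then exposed 24 h to peptide at 0.1–100 μM (from 1.0 mM PBS pH 7.4 stocks). Viability by MTT, as % of untreated control ± SD.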

[2] = Stability of compound in PBS buffer assessed as parent compound remaining at pH 2.0 incubated for 24 hrs by UV/Vis spectroscopic analysis; type: physicochemical; conditions: read-out: Stability
Summary of the method: (§2)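 Peptide at 50 μM in PBS at pH 2.0 or 7.4, kept at 37 °C; short-term stability over 0–24 h followed by UV/Vis spectroscopy; % remaining reported.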

[3] = system: MDA-MB-231; assay: Cytotoxicity against human MDA-MB-231 cells assessed as reduction in cell viability at 100 uM incubated for 24 hrs by MTT assay relative to control; type: toxicity, cell-based; conditions: mda-mb-231, 24 h; summary of the method: as §1
[4] = system: MDA-MB-231; assay: Cytotoxicity against human MDA-MB-231 cells assessed as reduction in cell viability at 0.1 to 100 uM incubated for 24 hrs by MTT assay; type: toxicity, cell-based; conditions: mda-mb-231, 24 h, dose 0.1-100 µM; summary of the method: as §1
[5] = system: HepG2; assay: Cytotoxicity against human HepG2 cells assessed as reduction in cell viability at 0.1 to 100 uM incubated for 24 hrs by MTT assay; type: toxicity, cell-based; conditions: hepg2, 24 h, dose 0.1-100 µM; summary of the method: as §1
[6] = Stability of compound in PBS buffer assessed as parent compound remaining at pH 7.4 measured after 30 days by RP-HPLC/UV/Vis spectroscopic analysis; type: physicochemical; conditions: time 30 day, read-out: Stability
Summary of the method: (§3)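 Peptide at 50 μM in PBS at pH 2.0 or 7.4, stored at room temperature and 37 °C for 30 days; % peptide remaining reported.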

[7] = Toxicity in MPTP-induced parkinsons's disease BALB/c albino mouse model assessed as body weight loss at 10 mg/kg, ip preadministered with compound for 1 hrs followed by MPTP-addition and measured 5 days after first MPTP addition; type: organism-based; conditions: in vivo, 121 h
Summary of the method: (§4)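 Male BALB/c mice (n = 5/group) given peptide 10 mg/kg i.p. daily for 5 days, each dose followed 60 min later by MPTP 30 mg/kg i.p.; saline controls. Body weight recorded on days 1, 5 and 10.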

[8] = system: Mus musculus; assay: (§5) Neuroprotective activity against MPTP-induced Parkinson's disease BALB/c albino mouse model assessed as restoration of step-through latency values at 10 mg/kg, ip preadministered with compound for 1 hrs followed by MPTP addition and measured 10 days after first MPTP addition by step-through passive avoidance test; type: functional, organism-based; conditions: time 241.0 hrs
Summary of the method: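 Male BALB/c mice (8–10 weeks, 30–35 g), n = 5/group, were dosed i.p. once daily for 5 days with peptide (10 mg/kg), then MPTP (30 mg/kg) 60 min later; controls received saline or MPTP alone. On day 10, the latency to enter the dark compartment was recorded (cut-off 180 s). Data are mean ± SEM, analysed by one-way ANOVA/Dunnett versus saline and MPTP groups.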

[9] = system: Mus musculus; assay: as §5, with “motor function by measuring increase in hanging time value” for “step-through latency values”, “hanging” for “step-through passive avoidance”, “test relative to control” for “test”; type: functional; conditions: time 241 hrs
Summary of the method: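 Male BALB/c mice, 8–10 weeks old, 30–35 g, n = 5/group, trained 3 days on a horizontal wire (55 cm, 2.0 mm diameter, 37 cm high). Peptide 10 mg/kg i.p. daily for 5 days, with MPTP 30 mg/kg i.p. given 60 min later; saline controls. Hanging time tested on day 10; one-way ANOVA with Dunnett's test; mean ± SEM.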

[10] = Toxicity in MPTP-induced parkinsons's disease BALB/c albino mouse model assessed as body weight loss at 10 mg/kg, ip preadministered with compound for 1 hrs followed by MPTP-addition and measured 10 days after first MPTP addition; type: organism-based; conditions: in vivo, 241 h; summary of the method: as §4
[11] = Stability of compound in PBS buffer assessed as parent compound remaining at pH 7.4 incubated for 24 hrs by UV/Vis spectroscopic analysis; type: physicochemical; conditions: read-out: Stability; summary of the method: as §2
[12] = Stability of compound in PBS buffer assessed as parent compound remaining at pH 2.0 measured after 30 days by RP-HPLC/UV/Vis spectroscopic analysis; type: physicochemical; conditions: time 30 day, read-out: Stability; summary of the method: as §3
[13] = system: HT-29; assay: Cytotoxicity against human HT-29 cells assessed as reduction in cell viability at 0.1 to 100 uM incubated for 24 hrs by MTT assay; type: toxicity, cell-based; conditions: ht-29, 24 h, dose 0.1-100 µM; summary of the method: as §1
[14] = system: HT-29; assay: Cytotoxicity against human HT-29 cells assessed as reduction in cell viability at 100 uM incubated for 24 hrs by MTT assay relative to control; type: toxicity, cell-based; conditions: ht-29, 24 h; summary of the method: as §1
[15] = Permeability of compound in PBS buffer at pH 7.4 at 100 uM incubated for 4 hrs by PAMPA-BBB assay; type: ADME; conditions: read-out: permeability
Summary of the method: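 PAMPA-BBB with peptide at 100 μM in PBS, donor and acceptor both pH 7.4, 4 h at room temperature. Effective permeability Pe (×10⁻⁶ cm/s) and −log Pe reported as mean ± SEM of three independent experiments.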

[16] = system: Mus musculus; assay: Neuroprotective activity against MPTP-induced neurotoxicity in BALB/c albino mouse model assessed as alleviation of MPTP-induced nigrostriatal dopaminergic neuronal damage by measuring increase in number of TH-postivie neurons in substantia nigra at 10 mg/kg, ip preadministered with compound for 1 hrs followed by MPTP addition and measured 11 days after first MPTP addition by immunohistological staining analysis (reference value: 66 +/- 1.41%); type: functional; conditions: time 265 hrs
Summary of the method: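 Same dosing as the behavioural study (peptide 10 mg/kg i.p., then MPTP 30 mg/kg i.p. 60 min later, 5 days; n = 5). Brains taken on day 11, fixed in 10% paraformaldehyde (pH 7.4, 0.1 M phosphate) overnight at 4 °C and paraffin-embedded. Substantia nigra sections stained with rabbit anti-TH (1:500). TH-positive cells counted, as % of saline control; ANOVA/Dunnett.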

[17] = target: Neurotensin receptor type 2 (Homo sapiens, UniProt O95665); assay: Binding affinity to human NTSR2 transfected in HEK293 cells assessed as inhibition constant incubated for 60 mins in the presence of [Leu3H]NT(8-13) by radioligand competition binding assay; type: cell-based
Summary of the method: (§6)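 IC50 from nonlinear regression, converted to Ki by Cheng–Prusoff; protein by Lowry. Means ± SEM of three (NTS1R) or four to five (NTS2R) experiments, each in triplicate. SI = Ki(NTS1R)/Ki(NTS2R).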

[18] = target: T1, Neurotensin receptor type 1 (Homo sapiens, UniProt P30989); assay: Agonist activity at human NTSR1 expressed in HEK293 cells assessed as Galphaq-mediated modulation of IP production by measuring maximal efficacy incubated for 90 mins by IP-one HTRF assay relative to full effect of (2S)-2-[[(2S,3S)-2-[[(2S)-2-[[(2S)-1-[(2S)-2-[[(2S)-2-amino-5-guanidino-pentanoyl]amino]-5-guanidino-pentanoyl]pyrrolidine-2-carbonyl]amino]-3-(4-hydroxyphenyl)propanoyl]amino]-3-methyl-pentanoyl]amino]-4-methyl-pentanoic acid; type: functional, cell-based; conditions: filed as agonist
[19] = target: T1, Neurotensin receptor type 1; assay: Binding affinity to human NTSR1 transfected in HEK293 cells assessed as inhibition constant incubated for 60 mins in the presence of [Leu3H]NT(8-13) by radioligand competition binding assay; type: cell-based
[20] = species: Homo sapiens; assay: Selectivity index, ratio of Ki for human NTSR1 transfected in HEK293 cells in the presence of [Leu3H]NT(8-13) to Ki for human NTSR2 transfected in HEK293 cells in the presence of [Leu3H]NT(8-13); type: cell-based
Summary of the method: as §6, with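 “Membranes from HEK293(T) cells transiently transfected with hNTS1R or hNTS2R; competition binding against [³H]NT(8–13). IC50” for “IC50”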

[21] = target: T1, Neurotensin receptor type 1; assay: Agonist activity at human NTSR1 expressed in HEK293 cells assessed as Galphaq-mediated modulation of IP production incubated for 90 mins by IP-one HTRF assay; type: functional, cell-based
[22] = target: T1, Neurotensin receptor type 1; assay: Binding affinity to human NTS1R assessed as dissociation constant

T1 sequence (P30989 whole entry): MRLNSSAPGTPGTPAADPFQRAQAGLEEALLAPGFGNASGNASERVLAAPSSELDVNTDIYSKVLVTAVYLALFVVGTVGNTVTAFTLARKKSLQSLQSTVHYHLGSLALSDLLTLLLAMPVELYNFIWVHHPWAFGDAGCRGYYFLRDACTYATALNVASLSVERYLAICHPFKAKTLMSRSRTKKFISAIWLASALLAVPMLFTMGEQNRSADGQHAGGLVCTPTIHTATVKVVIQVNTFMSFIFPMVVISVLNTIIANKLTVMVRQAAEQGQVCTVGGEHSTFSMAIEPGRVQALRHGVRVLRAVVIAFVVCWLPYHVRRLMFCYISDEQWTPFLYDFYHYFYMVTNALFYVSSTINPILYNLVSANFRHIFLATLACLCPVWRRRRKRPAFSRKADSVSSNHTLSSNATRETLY
Neurotensin receptor type 2, sequence (O95665 whole entry): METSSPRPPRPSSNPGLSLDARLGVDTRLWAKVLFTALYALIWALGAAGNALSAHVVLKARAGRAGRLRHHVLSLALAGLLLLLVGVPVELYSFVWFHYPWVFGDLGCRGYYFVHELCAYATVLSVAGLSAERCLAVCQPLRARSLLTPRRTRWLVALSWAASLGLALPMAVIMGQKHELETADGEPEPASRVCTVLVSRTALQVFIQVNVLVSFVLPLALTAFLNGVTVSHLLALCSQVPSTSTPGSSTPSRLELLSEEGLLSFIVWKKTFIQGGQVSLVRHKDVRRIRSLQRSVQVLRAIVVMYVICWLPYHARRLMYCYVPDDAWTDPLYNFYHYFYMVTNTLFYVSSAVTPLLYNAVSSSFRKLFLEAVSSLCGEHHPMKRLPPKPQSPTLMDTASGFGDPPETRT

remaining at 24 h [2] | remaining at 720 h [6] | remaining at 24 h [11] | remaining at 720 h [12] | Papp at 4 h, 100 µM [15] | Ki [17] | Emax [18] | Ki [19] | EC50 [21] | Structure (SMILES) | viability [1] | viability [3] | Activity [4] | Activity [5] | Activity [13] | viability [14] | further results
– | – | – | – | – | – | – | – | – | CC[C@H](C)[C@H](NC(=O)[C@H](Cc1ccc(O)cc1)NC(=O)[C@@H]1CCCN1C(=O)[C@H](CCON=C(N)N)NC(=O)[C@@H](N)CCON=C(N)N)C(=O)N[C@@H](CC(C)C)C(=O)O | – | – | Non-Toxic | Non-Toxic | Non-Toxic | – | –
100% | > 95% | 100% | > 94% | 0.89 ×10⁻⁶ cm/s | – | – | – | – | CC[C@H](C)[C@H](NC(=O)[C@H](Cc1ccc(O)cc1)NC(=O)[C@@H]1CCCN1C(=O)[C@H](CCON=C(N)N)NC(=O)[C@@H](N)CCCN=C(N)N)C(=O)N[C@@H](CC(C)C)C(=O)O | 99.8% | 97.7% | – | – | – | 88.9% | –
– | – | – | – | – | – | – | – | – | CC[C@H](C)[C@H](NC(=O)[C@H](Cc1ccc(O)cc1)NC(=O)[C@@H]1CCCN1C(=O)[C@H](CCCN=C(N)N)NC(=O)[C@@H](N)CCON=C(N)N)C(=O)N[C@@H](CC(C)C)C(=O)O | – | – | Non-Toxic | Non-Toxic | Non-Toxic | – | –
100% | > 100% | 100% | > 97% | 2.81 ×10⁻⁶ cm/s | 6.5 nM | 97% | 6.9 nM | 0.82 nM | CC[C@H](C)[C@H](NC(=O)[C@H](Cc1ccc(O)cc1)NC(=O)[C@@H]1CCCN1C(=O)[C@H](CCON=C(N)N)NC(=O)[C@@H](N)CCCCN)C(=O)N[C@@H](CC(C)C)C(=O)O (H-K[Cav]PYIL-OH) | 95.1% | 97.3% | – | – | – | 94.6% | Ratio Ki [20]: 1.06; Activity [7]: Toxic; Activity [8]: Active; Activity [9]: 87%; Activity [10]: Non-Toxic; Activity [16]: 90%
– | – | – | – | – | > 50000 nM | 100% | > 50000 nM | 3200 nM | CC[C@H](C)[C@H](NC(=O)[C@H](Cc1ccc(O)cc1)NC(=O)[C@@H]1CCCN1)C(=O)N[C@@H](CC(C)C)C(=O)O (H-PYIL-OH) | – | – | Non-Toxic | Non-Toxic | Non-Toxic | – | –
– | – | – | – | – | 14 nM | 99% | 15 nM | 0.85 nM | CC[C@H](C)[C@H](NC(=O)[C@H](Cc1ccc(O)cc1)NC(=O)[C@@H]1CCCN1C(=O)[C@H](CCCCN)NC(=O)[C@@H](N)CCON=C(N)N)C(=O)N[C@@H](CC(C)C)C(=O)O (H-[Cav]KPYIL-OH) | – | – | Non-Toxic | Non-Toxic | Non-Toxic | – | Ratio Ki [20]: 1.07
– | – | – | – | – | – | – | – | – | CC(C)C[C@H](NC(=O)[C@@H](NC(=O)[C@H](Cc1ccc(O)cc1)NC(=O)[C@@H]1CCCN1C(=O)[C@H](CCCNC(=N)N)NC(=O)[C@@H](C)CCCCN)C(C)(C)C)C(=O)O (X1-RPY[Tle]L-OH) | – | – | – | – | – | – | Kd [22]: 5.71 nM

Structure (SMILES) | remaining at 24 h [2] | remaining at 720 h [6] | remaining at 24 h [11] | remaining at 720 h [12] | Papp at 4 h, 100 µM [15] | Ki [17] | Emax [18] | Ki [19] | EC50 [21] | viability [1] | viability [3] | Activity [4] | Activity [5] | Activity [13] | viability [14] | further results
CC[C@H](C)[C@H](NC(=O)[C@H](Cc1ccc(O)cc1)NC(=O)[C@@H]1CCCN1C(=O)[C@H](CCCNC(=N)N)NC(=O)[C@@H](N)CCCNC(=N)N)C(=O)N[C@@H](CC(C)C)C(=O)O | 100% | 100% | 100% | > 97% | 0.64 ×10⁻⁶ cm/s | – | – | – | – | 96% | 93.3% | Non-Toxic | Non-Toxic | Non-Toxic | 90.7% | Activity [7]: Toxic; Activity [8]: Active; Activity [9]: 31%; Activity [10]: Non-Toxic; Activity [16]: 77.5%
